From PubChem BioAssay
S100A4 MyoIIA: inhibitors of S100A4-myosin IIA peptide binding, primary screen, biochemical, fluorescence polarization, TAMRA-MyoIIA peptide; 360,000 tested, 0.14% active; inhibition, % at 10.7 µM;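 active = mean inhibition of at least 70% across replicates, with every replicate also reaching that level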
Target sequence (P26447 whole entry, looked up): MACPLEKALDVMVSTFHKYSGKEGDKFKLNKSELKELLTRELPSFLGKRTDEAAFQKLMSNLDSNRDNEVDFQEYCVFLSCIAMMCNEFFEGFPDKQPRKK
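Compound dosing: one dose per compound; test system: human S100A4 monomer with TAMRA-labelled myosin IIA peptide; probe or stimulus: TAMRA-labelled myosin IIA heavy-chain peptide probe, 5 nM; medium: HEPES buffer with Ca2+, pH 7.2; schedule: 5 min incubation before reading; benchmarks: neutral control DMSO, positive control TFP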
XiGFP reactiv: activators of inactive X chromosome reactivation, primary screen, imaging, XiGFP fibroblasts, GFP high-content imaging, set 2. AID 743238, 2013. XiGFP mouse fibroblasts, % GFP-positive cells imaging, 3 d; cells co-treated with 5-aza-dC sensitizer; scaled so ellipticine positive control = 100%. 360,000 tested, 0.055% active. activation, % at 7.58 µM;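 active = mean normalized replicate activation at least 10% and every replicate at or above 10%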
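System: 68-5-11 XiGFP fibroblast line; Timing: 3 days compound exposure; Compound dosing: one concentration, pinned; Benchmarks: positive control ellipticine, 6 µM final; Buffer or medium: DMEM containing 5-aza-dC.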
E-sel inducer: E-selectin induction in HUVECs, primary screen, imaging, HUVEC, immunofluorescence imaging, single point; P16581; 260,000 tested, 0.37% active; AID 686992, 2013; normalized: neutral wells 0, TNF-alpha wells 100; activation, % at 7.58 µM;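 active = mean E-selectin-positive cell signal at least 10% of the positive control, reached in at least 60% of replicates, without over 20% cell loss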
Target sequence (P16581 whole entry, looked up): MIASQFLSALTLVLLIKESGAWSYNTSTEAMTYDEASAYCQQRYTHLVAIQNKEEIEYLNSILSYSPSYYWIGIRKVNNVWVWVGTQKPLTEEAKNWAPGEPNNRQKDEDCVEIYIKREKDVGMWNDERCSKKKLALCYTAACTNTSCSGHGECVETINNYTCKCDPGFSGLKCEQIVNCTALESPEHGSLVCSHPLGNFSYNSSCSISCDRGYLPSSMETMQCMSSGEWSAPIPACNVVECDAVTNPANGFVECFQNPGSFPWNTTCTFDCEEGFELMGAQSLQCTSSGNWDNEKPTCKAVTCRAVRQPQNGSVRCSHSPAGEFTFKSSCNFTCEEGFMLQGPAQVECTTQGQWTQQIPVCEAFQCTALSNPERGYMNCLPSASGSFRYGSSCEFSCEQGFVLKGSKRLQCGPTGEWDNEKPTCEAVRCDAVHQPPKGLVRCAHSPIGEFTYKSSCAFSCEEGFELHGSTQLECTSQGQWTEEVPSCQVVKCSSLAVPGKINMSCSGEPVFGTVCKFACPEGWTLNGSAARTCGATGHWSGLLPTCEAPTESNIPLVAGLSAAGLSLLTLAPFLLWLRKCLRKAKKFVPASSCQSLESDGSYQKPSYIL
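Assay system: HUVEC primary endothelial cells. Input: 3,000 HUVEC seeded per well. Doses: one compound dose added by pin transfer. Read-out basis: % PE-positive cells. Benchmarks: TNF-alpha high, DMSO low. Detection: immunofluorescence imaging. Buffer or medium: EGM-2, gelatin.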
DENV2 CPE rescue: inhibitors of DENV2 cytopathic effect, primary screen, cell-based, plate reader, single concentration | DENV2-infected cells, cytopathic effect rescue | CPE inhibition, % at 9.99 µM | 350,000 tested, 1.7% active | AID 651640, 2012; in the data active = CPE inhibition above about 20%, passing the limit was not always enough; tested in BHK-21 cells
Large screens that a line does not name were inactive. An excerpt weighted towards active compounds, which were near 2% of everything screened.

Cc1ccc(S(=O)(=O)N(C)C[C@H]2Oc3c(NS(=O)(=O)c4ccccc4)cccc3C(=O)N([C@H](C)CO)C[C@H]2C)cc1	none
COCC#Cc1ccc([C@H]2[C@H]3CN(S(=O)(=O)c4ccc(OC)cc4)CCCCN3[C@H]2CO)cc1	DENV2 CPE rescue 45
Cc1noc(C)c1NC(=O)Nc1ccc2c(c1)C(=O)N([C@H](C)CO)C[C@H](C)[C@H](CN(C)C(=O)c1ccccc1)OCCCC[C@H](C)O2	DENV2 CPE rescue 39
COCC#Cc1ccc2c(c1)O[C@H](CN(C)Cc1ccccc1)[C@@H](C)CN([C@H](C)CO)S2(=O)=O	DENV2 CPE rescue 28
C/C=C/c1ccc([C@@H]2[C@H]3CN(C(=O)Nc4ccccc4F)CCCCN3[C@H]2CO)cc1	none
COc1ccc(NC(=O)C2CCCN2S(=O)(=O)c2ccc3c(c2)CC(C)N3C(C)=O)cc1OC (stereo not drawn)	none (no result: E-sel inducer)
COc1ccc(-c2ccc([C@H]3[C@@H](CO)N4CCCCN(S(=O)(=O)c5cccs5)C[C@@H]34)cc2)cc1	DENV2 CPE rescue 22
COc1ccccc1S(=O)(=O)N[C@H]1C=C[C@@H](CC(=O)NCc2cccc(F)c2)O[C@H]1CO	DENV2 CPE rescue 23.4
NC(Cc1ccc(C(F)(F)F)cc1)c1csc(Nc2cc(Oc3ccccc3)ncn2)n1 (stereo not drawn)	none
O=C(C[C@H]1CC[C@@H]2NC[C@H](O)COC[C@H]2O1)NCCc1ccccc1	DENV2 CPE rescue 25
Cc1ccc(CNC(=O)COC(=O)c2c(C)noc2C)cc1	none (no result: S100A4 MyoIIA, XiGFP reactiv, DENV2 CPE rescue)
COCC(=O)N(C)C[C@H]1Oc2cc(-c3ccncc3)ccc2S(=O)(=O)N([C@H](C)CO)C[C@H]1C	DENV2 CPE rescue 74.4
O=S(=O)(c1cccs1)N1CCCCN2[C@H](CO)[C@H](c3ccc(-c4ccccc4)cc3)[C@@H]2C1	DENV2 CPE rescue 23
CCCN1CCC(=O)N([C@H](COc2ccccc2)c2ccccc2)CC1	none
CCC(=O)N(C)C[C@H]1Oc2cc(-c3ccccc3F)ccc2S(=O)(=O)N([C@@H](C)CO)C[C@H]1C	none
CN(c1ccc(C(=O)NCCSC(C)(C)C)cc1)S(=O)(=O)c1ccccc1	none
C[C@@H](CN1C2=NC[C@H](Cc3ccccc3)N2C[C@H]1Cc1ccc(O)cc1)NC(=O)CCC1CCCCC1	DENV2 CPE rescue 41
C[C@@H]1CCCCO[C@@H](CN(C)C(=O)CCC(F)(F)F)[C@@H](C)CN([C@@H](C)CO)C(=O)c2cc(NC(=O)c3ccccc3)ccc2O1	S100A4 MyoIIA 97.2, DENV2 CPE rescue 156.7
O=C(c1ccccc1)N1CC2(C1)[C@H](c1ccccc1)[C@H](CO)N2Cc1ccccn1	none
COc1cccc(NC(=O)CN(C)C(=O)CCCc2c[nH]c3ccccc23)c1	none
O=S(=O)(c1cccc2nonc12)N1CCN(c2ccc(F)cc2)CC1	none (no result: E-sel inducer)
COc1ccc(NC(=O)N[C@@H]2CC[C@H](CCn3cc(-c4ccc(F)cc4)nn3)O[C@@H]2CO)cc1	none
CN(C)S(=O)(=O)c1cccc(NC(=O)CSc2nc3c(cc2C#N)C(=O)CC(C)(C)C3)c1	none (no result: E-sel inducer)
CCOc1ccc(C(C)=O)cc1CSc1nc(C)cc(C)n1	none (no result: E-sel inducer)
CCCOc1ccc(C(=O)Nc2ccc(CN3CCOCC3)cc2)cc1	XiGFP reactiv inconclusive (no result: E-sel inducer)
CCCCN1CC(=O)N2[C@H](c3ccc(OC)cc3)[C@@H]3C(=O)N(CC)C(=O)[C@@H]3[C@]2(Cc2ccccc2)C1=O	none
O=C(C1CCCN(S(=O)(=O)c2cccnc2)C1)N1CCN(c2ccccn2)CC1 (stereo not drawn)	DENV2 CPE rescue 87.2 (no result: E-sel inducer)
O=C(C[C@@H]1C[C@@H]2c3cc(NC(=O)c4ccc5c(c4)OCO5)ccc3O[C@@H]2[C@H](CO)O1)NC1CCCC1	DENV2 CPE rescue 38
CCNC(=O)C1CCCN1S(=O)(=O)c1ccc(C)cc1 (stereo not drawn)	none (no result: XiGFP reactiv, E-sel inducer)
COc1ccc(CN(C)C[C@H]2Oc3c(NC(=O)Nc4ccc(OC)cc4)cccc3C(=O)N([C@@H](C)CO)C[C@H]2C)cc1	none
O=C(c1ccc(N2C(=O)CCC2=O)cc1)N1CCCSC1=Nc1ccccc1	S100A4 MyoIIA 84
CNCCCC1c2ccccc2C=Cc2ccccc21	DENV2 CPE rescue 26
Nc1ccc(CC(N)c2csc(Nc3cc(Oc4ccccc4)ncn3)n2)cc1 (stereo not drawn)	DENV2 CPE rescue 46
COC(=O)C1=C(C)NC(C)=C(C(=O)OC)C1C(=O)OC(C)C(=O)c1ccccc1 (stereo not drawn)	E-sel inducer 77, DENV2 CPE rescue inconclusive
COc1cc2oc(=O)cc(-c3ccc(-c4ccc(C)cc4)cc3)c2c(OC)c1OC	none (no result: E-sel inducer)
CN1c2ccc(Br)cc2[C@@H]2[C@@H](CCN2S(=O)(=O)c2ccccc2)[C@H]1CO	DENV2 CPE rescue 116
C[C@@H](NC(=O)C[C@@H]1CC[C@@H]2[C@H](COC[C@H](O)CN2C(=O)Nc2ccccc2)O1)c1ccccc1	none
C[C@H]1O[C@@H](n2cc(F)c(=O)[nH]c2=O)[C@H](O)[C@@H]1O	none
COC(=O)[C@@H]1C[C@H]2CC[C@H](O)C[C@H]2N1Cc1ccc(C(F)(F)F)cc1	DENV2 CPE rescue 60.8
CNC[C@H]1OCCCC[C@@H](C)Oc2ccc(NC(=O)Nc3c(C)noc3C)cc2C(=O)N([C@H](C)CO)C[C@@H]1C	none (no result: S100A4 MyoIIA, DENV2 CPE rescue)
C[C@H](CO)N1C[C@H](C)[C@H](CN(C)C(=O)CCC(F)(F)F)OCCCC[C@H](C)Oc2ccc(NC(=O)c3ccccc3)cc2C1=O	DENV2 CPE rescue 21.0
CCCCn1nnnc1C(c1cc2ccccc2o1)N1CCN(CCN(C)C)CC1 (stereo not drawn)	none
COc1ccc(CN(C)C[C@@H]2Oc3c(NC(=O)Nc4ccc(F)cc4)cccc3C(=O)N([C@@H](C)CO)C[C@H]2C)cc1	E-sel inducer 261.0
COc1cccc(NC(=O)N[C@@H]2CC[C@H](CC(=O)NCc3ccccn3)O[C@@H]2CO)c1	none
O=C(c1cc(-c2cccs2)on1)N1CCCc2ccccc21	DENV2 CPE rescue 85.2
Cc1ccc(NCC(=O)N/N=C/c2cccc(Br)c2)cc1	DENV2 CPE rescue 31
COc1ccc2c3c([nH]c2c1)[C@H](CO)N(C(=O)C1CCOCC1)CC31CCN(S(C)(=O)=O)CC1	DENV2 CPE rescue 34.5
Cc1cc(C(=O)N[C@H](c2ccccc2)[C@@]2(C)C[C@@H]2[C@@H](C)C(=O)Nc2ccc3ccccc3c2)no1	DENV2 CPE rescue inconclusive
O=C(Cc1ccccc1)N[C@H]1C=C[C@@H](CC(=O)N2CCOCC2)O[C@H]1CO	DENV2 CPE rescue 52.8
